What was measured:
[1] = tested on: CAL-27; experiment: Potentiation of 2.5 uM cisplatin-induced toxicity in 1 uM cisplatin resistant human CAL27 cells at 0.25 uM pretreated for 48 hrs followed by 1 uM cisplatin treatment by MTT assay; type: functional
[2] = tested on: CAL-27; experiment: Potentiation of 1 uM cisplatin-induced toxicity in 1 uM cisplatin resistant human CAL27 cells at 0.5 uM pretreated for 48 hrs followed by 1 uM cisplatin treatment by MTT assay; type: functional
[3] = tested on: KYSE-510; experiment: Potentiation of 0.75 uM cisplatin-induced toxicity in 0.5 uM cisplatin resistant human KYSE-510 cells at 0.25 uM pretreated for 48 hrs followed by 0.5 uM cisplatin treatment by MTT assay; type: functional
Method in brief: (§1)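 Cisplatin-resistant Kyse510 CisR (derived by weekly cycles of cisplatin over 24−30 weeks), grown in RPMI 1640 with 10% FCS at 37 °C, 5% CO₂. Test agent added 48 h before cisplatin, then 72 h further incubation. Viability by MTT (read at 544/690 nm) relative to untreated control wells. Combination index by Chou−Talalay method. Mean of three experiments.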

[4] = tested on: A2780; experiment: Potentiation of 5 uM cisplatin-induced toxicity in 5 uM cisplatin resistant human A2780 cells at 0.25 uM pretreated for 48 hrs followed by 5 uM cisplatin treatment by MTT assay; type: functional
[5] = molecular target: Histone deacetylase; experiment: Inhibition of HDAC in cisplatin resistant human KYSE-510 cells after 18 hrs by fluorescence assay; type: cell-based
[6] = tested on: A2780; experiment: Cytotoxicity against human A2780 cells after 72 hrs by MTT assay; type: functional, cell-based; conditions: A2780, 72 h
[7] = tested on: MDA-MB-231; experiment: Cytotoxicity against cisplatin sensitive human MDA-MB-231 cells after 72 hrs by MTT assay; type: functional, cell-based
Method in brief: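 MDA-MB-231 (parental), 10 000 cells/well, in DMEM with 15% FCS at 37 °C, 5% CO2. Compounds added 24 h after seeding for 72 h. MTT (5 mg/mL in PBS) was added, formazan dissolved in DMSO, absorbance read at 544 and 690 nm. IC50 from four-parameter logistic fit of ≥3 experiments in triplicate.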

[8] = tested on: A2780; experiment: Potentiation of 8 uM cisplatin-induced toxicity in 5 uM cisplatin resistant human A2780 cells at 1.5 uM pretreated for 48 hrs followed by 5 uM cisplatin treatment by MTT assay; type: functional
[9] = tested on: KYSE-510; experiment: Potentiation of 8 uM cisplatin-induced toxicity in 0.5 uM cisplatin resistant human KYSE-510 cells at 0.25 uM pretreated for 48 hrs followed by 0.5 uM cisplatin treatment by MTT assay; type: functional
[10] = tested on: A2780; experiment: Potentiation of 8 uM cisplatin-induced toxicity in 5 uM cisplatin resistant human A2780 cells at 1 uM pretreated for 48 hrs followed by 5 uM cisplatin treatment by MTT assay; type: functional
[11] = tested on: CAL-27; experiment: Potentiation of 5 uM cisplatin-induced toxicity in 1 uM cisplatin resistant human CAL27 cells at 1.5 uM pretreated for 48 hrs followed by 1 uM cisplatin treatment by MTT assay; type: functional
[12] = tested on: CAL-27; experiment: Potentiation of 45 uM cisplatin-induced toxicity in 1 uM cisplatin resistant human CAL27 cells at 1.5 uM pretreated for 48 hrs followed by 1 uM cisplatin treatment by MTT assay; type: functional
[13] = tested on: CAL-27; experiment: Potentiation of 1 uM cisplatin-induced toxicity in 1 uM cisplatin resistant human CAL27 cells at 0.25 uM pretreated for 48 hrs followed by 1 uM cisplatin treatment by MTT assay; type: functional
[14] = molecular target: Histone deacetylase 5 (Homo sapiens, UniProt Q9UQL6); experiment: Inhibition of human HDAC5 by fluorescence assay
Chain of Histone deacetylase 5 (Q9UQL6 whole entry): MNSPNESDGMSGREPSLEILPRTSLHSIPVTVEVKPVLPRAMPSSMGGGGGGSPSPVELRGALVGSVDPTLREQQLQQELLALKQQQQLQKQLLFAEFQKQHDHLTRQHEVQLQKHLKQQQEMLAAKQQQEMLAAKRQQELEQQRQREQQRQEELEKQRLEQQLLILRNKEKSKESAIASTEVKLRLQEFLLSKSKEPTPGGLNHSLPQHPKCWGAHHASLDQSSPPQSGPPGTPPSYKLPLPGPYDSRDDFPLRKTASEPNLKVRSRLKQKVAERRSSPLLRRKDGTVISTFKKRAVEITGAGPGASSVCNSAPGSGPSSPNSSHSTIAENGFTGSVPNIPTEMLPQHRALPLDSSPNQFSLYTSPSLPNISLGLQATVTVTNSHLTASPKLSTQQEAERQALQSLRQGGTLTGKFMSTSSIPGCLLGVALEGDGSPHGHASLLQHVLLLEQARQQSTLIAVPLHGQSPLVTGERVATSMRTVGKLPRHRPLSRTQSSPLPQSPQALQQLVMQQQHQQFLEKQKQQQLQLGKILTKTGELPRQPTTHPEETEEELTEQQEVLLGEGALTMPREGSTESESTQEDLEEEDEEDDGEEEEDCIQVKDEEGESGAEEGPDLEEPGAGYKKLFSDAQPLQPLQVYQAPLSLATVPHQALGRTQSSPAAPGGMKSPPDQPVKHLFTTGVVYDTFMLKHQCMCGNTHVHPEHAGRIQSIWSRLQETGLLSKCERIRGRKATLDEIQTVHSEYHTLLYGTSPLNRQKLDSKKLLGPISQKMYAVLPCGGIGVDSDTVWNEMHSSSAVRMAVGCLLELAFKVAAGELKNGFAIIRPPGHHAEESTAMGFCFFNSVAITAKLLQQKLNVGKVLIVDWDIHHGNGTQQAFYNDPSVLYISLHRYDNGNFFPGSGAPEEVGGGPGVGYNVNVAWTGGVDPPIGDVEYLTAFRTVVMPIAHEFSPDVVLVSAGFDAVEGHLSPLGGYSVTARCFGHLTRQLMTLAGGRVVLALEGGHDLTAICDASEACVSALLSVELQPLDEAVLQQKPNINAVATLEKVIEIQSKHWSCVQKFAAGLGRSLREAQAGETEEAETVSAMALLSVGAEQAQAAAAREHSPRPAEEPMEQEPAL

[15] = tested on: A2780; experiment: Potentiation of 8 uM cisplatin-induced toxicity in 5 uM cisplatin resistant human A2780 cells at 0.25 uM pretreated for 48 hrs followed by 5 uM cisplatin treatment by MTT assay; type: functional
[16] = tested on: MDA-MB-231; experiment: Potentiation of […] cisplatin-induced toxicity in 1 uM cisplatin resistant human MDA-MB-231 cells at 1 uM pretreated for 48 hrs followed by 1 uM cisplatin treatment by MTT assay; type: functional
[17] = tested on: KYSE-510; experiment: Potentiation of 0.75 uM cisplatin-induced toxicity in 0.5 uM cisplatin resistant human KYSE-510 cells at 0.5 uM pretreated for 48 hrs followed by 0.5 uM cisplatin treatment by MTT assay; type: functional; method in brief: as §1
[18] = tested on: KYSE-510; experiment: Potentiation of 8 uM cisplatin-induced toxicity in 0.5 uM cisplatin resistant human KYSE-510 cells at 0.5 uM pretreated for 48 hrs followed by 0.5 uM cisplatin treatment by MTT assay; type: functional
[19] = molecular target: Histone deacetylase; experiment: Inhibition of HDAC in cisplatin resistant human CAL27 cells after 18 hrs by fluorescence assay; type: cell-based; conditions: cal-27
[20] = tested on: A2780; experiment: Potentiation of 1 uM cisplatin-induced toxicity in 5 uM cisplatin resistant human A2780 cells at 0.5 uM pretreated for 48 hrs followed by 5 uM cisplatin treatment by MTT assay; type: functional
[21] = tested on: CAL-27; experiment: Potentiation of 10 uM cisplatin-induced toxicity in 1 uM cisplatin resistant human CAL27 cells at 0.5 uM pretreated for 48 hrs followed by 1 uM cisplatin treatment by MTT assay; type: functional
[22] = tested on: MDA-MB-231; experiment: Potentiation of 40 uM cisplatin-induced toxicity in 1 uM cisplatin resistant human MDA-MB-231 cells at 1 uM pretreated for 48 hrs followed by 1 uM cisplatin treatment by MTT assay; type: functional
[23] = tested on: A2780; experiment: Potentiation of 10 uM cisplatin-induced toxicity in 5 uM cisplatin resistant human A2780 cells at 1 uM pretreated for 48 hrs followed by 5 uM cisplatin treatment by MTT assay; type: functional
[24] = molecular target: T1, Histone deacetylase 8 (Homo sapiens, UniProt Q9BY41); experiment: Inhibition of human HDAC8 by fluorescence assay
T1 sequence (Q9BY41 whole entry): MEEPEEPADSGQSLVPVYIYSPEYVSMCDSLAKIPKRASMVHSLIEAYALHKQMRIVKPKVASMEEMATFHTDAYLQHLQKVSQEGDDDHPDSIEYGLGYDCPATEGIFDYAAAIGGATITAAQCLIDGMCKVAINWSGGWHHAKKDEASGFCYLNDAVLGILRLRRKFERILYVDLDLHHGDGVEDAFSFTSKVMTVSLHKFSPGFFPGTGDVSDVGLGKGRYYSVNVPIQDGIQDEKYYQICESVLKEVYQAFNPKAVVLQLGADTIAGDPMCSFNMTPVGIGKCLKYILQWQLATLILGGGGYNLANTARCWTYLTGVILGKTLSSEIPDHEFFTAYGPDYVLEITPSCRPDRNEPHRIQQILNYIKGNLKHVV

[25] = tested on: MDA-MB-231; experiment: Potentiation of 5 uM cisplatin-induced toxicity in 1 uM cisplatin resistant human MDA-MB-231 cells at 1 uM pretreated for 48 hrs followed by 1 uM cisplatin treatment by MTT assay; type: functional

With `Cc1cc(C)cc(C(=O)NOCCCCCC(=O)NO)c1` the Activity [1] was “Dose-dependent effect”, the Activity [2] was “Dose-dependent effect” and the “fractional inhibitory concentration index (FICI)” value [2] was under 0.2. The Activity [3] was “Dose-dependent effect”, the “fractional inhibitory concentration index (FICI)” value [3] was 0.1 and the Activity [4] was “Dose-dependent effect”. The “fractional inhibitory concentration index (FICI)” value [4] was 0.85, the IC50 [5] was 350 nM and the IC50 [6] was 490 nM. For the same compound, the Activity [7] was “Dose-dependent effect”, the IC50 ([7]; MDA-MB-231, 72 h) was 1370 nM and the Activity [8] was “Dose-dependent effect”. The “fractional inhibitory concentration index (FICI)” value [8] was 0.74, the Activity [9] was “Dose-dependent effect” and the “fractional inhibitory concentration index (FICI)” value [9] was 0.18. The Activity [10] was “Dose-dependent effect”, the “fractional inhibitory concentration index (FICI)” value [10] was 0.59 and the Activity [11] was “Dose-dependent effect”. For the same compound, the “fractional inhibitory concentration index (FICI)” value [11] was 0.22, the Activity [12] was “Dose-dependent effect” and the “fractional inhibitory concentration index (FICI)” value [12] was 0.23. The Activity [13] was “Dose-dependent effect”, the “fractional inhibitory concentration index (FICI)” value [13] was under 0.2 and the IC50 [14] was 4.22 nM. The Activity [15] was “Dose-dependent effect”, the “fractional inhibitory concentration index (FICI)” value [15] was 0.78 and the Activity [16] was “Dose-dependent effect”. The “fractional inhibitory concentration index (FICI)” value [16] was 0.75, the Activity [17] was “Dose-dependent effect” and the “fractional inhibitory concentration index (FICI)” value [17] was 0.07. For the same compound, the Activity [18] was “Dose-dependent effect”, the “fractional inhibitory concentration index (FICI)” value [18] was 0.16 and the IC50 [19] was 360 nM. For the same compound, the Activity [20] was “Dose-dependent effect”, the “fractional inhibitory concentration index (FICI)” value [20] was 0.85 and the Activity [21] was “Dose-dependent effect”. The “fractional inhibitory concentration index (FICI)” value [21] was 0.41, the Activity [22] was “Dose-dependent effect” and the “fractional inhibitory concentration index (FICI)” value [22] was 0.78. For the same compound, the Activity [23] was “Dose-dependent effect”, the “fractional inhibitory concentration index (FICI)” value [23] was 0.61 and the IC50 [24] was 1280 nM. The Activity [25] was “Dose-dependent effect”.

— ChEMBL document CHEMBL2311425, “Histone deacetylase (HDAC) inhibitors with a novel connecting unit linker region reveal a selectivity profile for HDAC4 and HDAC5 with improved activity against chemoresistant cancer cells” (J Med Chem, 2013)
